From ChEMBL document CHEMBL4196069 (Eur J Med Chem, 2018)

Tests used:
Bel-7402 = test: Antiproliferative activity against human Bel7402 cells after 72 hrs by MTT assay; type: functional, cell-based; details: Bel-7402, 72 h
In short: (§1)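 Cells pre-incubated 24 h at 37 °C in humidified 5% CO2, then exposed to compounds for 72 h. MTT (5 mg/mL) was added for 4 h, formazan was dissolved in DMSO, and OD was read at 570 nm. Vehicle control was 0.1% DMSO. IC50 was calculated from inhibition ratios as the mean ± SD of three independent experiments.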

HL-60 = test: Antiproliferative activity against human HL60 cells after 72 hrs by MTT assay; type: functional, cell-based; details: HL-60, 72 h; in short: as §1
L02 = test: Antiproliferative activity against human LO2 cells after 72 hrs by MTT assay; type: cell-based; details: L02, 72 h; in short: as §1
[1] = Selectivity index, ratio of IC50 for human LO2 cells to IC50 for human Bel7402 cells; type: toxicity; details: LO2 cells versus Bel7402 cells, read-out: Ratio IC50
In short: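 Selectivity index = IC50(L-O2)/IC50(Bel-7402), both IC50s from the 72 h MTT assay (mean of three independent experiments).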

Bel7402/5-FU = test: Antiproliferative activity against human Bel7402/5-FU cells after 72 hrs by MTT assay; type: functional, cell-based; in short: as §1
PC-3 = test: Antiproliferative activity against human PC3 cells after 72 hrs by MTT assay; type: functional, cell-based; details: PC-3, 72 h; in short: as §1

| Structure (SMILES) | IC50 (Bel-7402) [µM] | IC50 (HL-60) [µM] | IC50 (L02) [µM] | selectivity ratio [1] | IC50 (Bel7402/5-FU) [µM] | IC50 (PC-3) [µM] |
| --- | --- | --- | --- | --- | --- | --- |
| COC(=O)[C@H](Cc1ccc(N(CCCl)CCCl)cc1)NC(=O)CCC(=O)O[C@@H]1C[C@@H]2[C@H](/C=C/CCC[C@H](C)OC(=O)/C=C/[C@H]2OC(=O)CCC(=O)N[C@@H](Cc2ccc(N(CCCl)CCCl)cc2)C(=O)OC)C1 | 4.85 | 9.37 | 29.9 | 6.2 | 7.47 | 32.5 |
| C[C@H]1CCC/C=C/[C@@H]2C[C@H](OC(=O)CCCc3ccc(N(CCCl)CCCl)cc3)C[C@H]2[C@H](OC(=O)CCCc2ccc(N(CCCl)CCCl)cc2)/C=C/C(=O)O1 | 7.25 | 67.4 | 19.5 | 2.7 | 15.6 | 20.4 |
| COC(=O)[C@H](Cc1ccc(N(CCCl)CCCl)cc1)NC(=O)CCC(=O)O[C@@H]1C[C@H]2[C@H](O)/C=C/C(=O)O[C@@H](C)CCC/C=C/[C@@H]2C1 | 1.49 | 14.4 | 4.57 | 3.1 | 3.05 | 17.6 |
| COC(=O)[C@H](Cc1ccc(N(CCCl)CCCl)cc1)NC(=O)CCC(=O)O[C@@H]1/C=C/C(=O)O[C@@H](C)CCC/C=C/[C@@H]2C[C@H](O)C[C@H]21 | 1.37 | 1.52 | 5.16 | 3.8 | 4.6 | 14.5 |
| O=c1[nH]cc(F)c(=O)[nH]1 [FLUOROURACIL] | 18.5 | 2.37 | – | – | > 80 | 23.9 |
| O=C(O)CCCc1ccc(N(CCCl)CCCl)cc1 [CHLORAMBUCIL] | > 80 | 11.6 | > 80 | – | > 80 | 40.4 |
| C[C@H]1CCC/C=C/[C@@H]2C[C@H](O)C[C@H]2[C@H](O)/C=C/C(=O)O1 [BREFELDIN A] | 0.024 | 0.025 | < 0.001 | – | 0.82 | – |
| C[C@H]1CCC/C=C/[C@@H]2C[C@H](OC(=O)c3ccc(N(CCCl)CCCl)cc3)C[C@H]2[C@H](O)/C=C/C(=O)O1 | 1.45 | 8.25 | 9.51 | 6.6 | 4.05 | 10.6 |
| C[C@H]1CCC/C=C/[C@@H]2C[C@H](OC(=O)CCCc3ccc(N(CCCl)CCCl)cc3)C[C@H]2[C@H](O)/C=C/C(=O)O1 | 4.86 | 34.7 | 15.5 | 3.2 | 13.8 | 6.84 |
| C[C@H]1CCC/C=C/[C@@H]2C[C@H](OC(=O)c3ccc(N(CCCl)CCCl)cc3)C[C@H]2[C@H](OC(=O)c2ccc(N(CCCl)CCCl)cc2)/C=C/C(=O)O1 | 6.3 | 9.31 | 17.3 | 2.7 | 15.3 | 18.5 |
| COC(=O)[C@H](Cc1ccc(N(CCCl)CCCl)cc1)NC(=O)CCC(=O)O | 23.9 | 6.02 | 32.9 | 1.37 | > 80 | > 80 |
| C[C@H]1CCC/C=C/[C@@H]2C[C@H](O)C[C@H]2[C@H](OC(=O)CCCc2ccc(N(CCCl)CCCl)cc2)/C=C/C(=O)O1 | 1.93 | 12.6 | 29.6 | 15.3 | 8.35 | 1.37 |
